Published values from different studies.
Protocols differ between the studies behind these lines.
Read-out: chemical stability

Compound | technique | medium | concentration | pH | half-life [h]
Cc1cccc(C(=O)Oc2cnnc3ccc([N+](=O)[O-])cc23)c1 | – | aqueous buffer | – | pH 7.3 | 0.698
COc1cc(/C=C/C(=O)CC(=O)/C=C/c2ccc(O)c(OC)c2)ccc1O | HPLC | culture medium | 10 µM | – | 0.9
Nc1nc2c(nc([N+](=O)[O-])n2[C@@H]2O[C@H](CO)[C@@H](O)[C@H]2O)c(=O)[nH]1 | HPLC | aqueous buffer | 500 µM | pH 2 | 5.35
COc1ccc(S(=O)(=O)NCC2CCN(C(=O)OC(C(F)(F)F)C(F)(F)F)CC2)cc1 | HPLC | aqueous buffer | 167 µM | pH 7.4 | 2.58
CO[C@@H]1[C@H](O)[C@@H](CO)O[C@H]1n1c([N+](=O)[O-])nc2c(=O)[nH]c(N)nc21 | HPLC | aqueous buffer | 500 µM | pH 2 | 11
Cc1cccc(C(=O)n2ncc(=O)c3cc([N+](=O)[O-])ccc32)c1 | – | aqueous buffer | – | pH 7.3 | 0.55
COc1ccc(OC)c(/C=C2\CC/C(=C\c3ccc(O)c(OC)c3)C2=O)c1 | HPLC | culture medium | 10 µM | – | 2.6
CCOC(=O)c1nn(C(=O)C2CC2)c2ccccc2c1=O | – | aqueous buffer | – | pH 7.3 | 1.44
Cc1ccc(S(=O)(=O)NCC2CCN(C(=O)OC(C(F)(F)F)C(F)(F)F)CC2)cc1 | HPLC | aqueous buffer | 167 µM | pH 7.4 | 1.24
CO[C@@H](C[C@H]1C(C)=CC[C@@H]2[C@]3(C)C[C@H](O[C@@H]4O[C@@H](C)[C@H](OC(=O)c5cccc(O)c5)[C@@H](O[C@@H]5O[C@H](CO)[C@@H](O)[C@H](O)[C@H]5NC(C)=O)[C@H]4O)[C@@H](O)C(C)(C)[C@H]3CC[C@]21C)[C@H](N)C(=O)O.O=C(O)C(F)(F)F | – | simulated intestinal fluid | 1 µM | pH 6.8 | > 8
Cn1nnc2c(-c3ccccc3)ncn2c1=O | HPLC | PBS | – | pH 7.4 | > 20
O=C(OC(C(F)(F)F)C(F)(F)F)N1CCC(CNS(=O)(=O)c2ccc(Cl)cc2)CC1 | HPLC | aqueous buffer | 167 µM | pH 7.4 | 6.86
Cc1cn([C@H]2C=C[C@@H](CO)O2)c(=O)[nH]c1=O | HPLC | aqueous buffer | 920 µM | pH 7.3 | > 40
